pIC50: −log10 of the molar value.
Key:
[1] = tested on: Human immunodeficiency virus 1; test: Antiviral activity against HIV-1 LAI harboring wild type reverse transcriptase infected in human MT4 cells after 5 days by MTT assay; assay type: functional, organism-based; settings: Human immunodeficiency virus 1, LAI, MT4, 120 h
Method in brief: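 MT4 cells were kept in RPMI 1640 with 10% fetal calf serum and antibiotics at 37 °C, 5% CO2. A range of compound concentrations was incubated with HIV-1 LAI at 200 CCID50/well and 30000 MT4 cells/well for 5 days at 37 °C. Cell viability was read by MTT, and IC50 was the concentration giving 50% infection versus the drug-free control.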

[2] = Selectivity index, ratio of CC50 for human MT4 cells to IC50 for HIV-1 LAI harboring wild type reverse transcriptase infected in human MT4 cells; assay type: functional
Method in brief: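 Cytotoxicity was measured in mock-infected MT4 cultures (30000 cells/well) given the same compound concentration range, run in parallel with the infected cultures for 5 days at 37 °C, 5% CO2, with MTT viability. CC50 was the concentration reducing viability by 50% versus the drug-free control. SI was CC50 divided by IC50 against HIV-1 LAI.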

[3] = tested on: Human immunodeficiency virus 1; test: Antiviral activity against HIV1 HXB2 harboring K103N mutant reverse transcriptase infected in human MT4 cells after 5 days by MTT assay; assay type: functional, organism-based; settings: Human immunodeficiency virus 1, HXB2, MT4, 120 h
Method in brief: (§1)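 Mutant viruses were made by recombining the mutant PR-RT sequence into a PR-RT-deleted HIV-1 HXB2 proviral clone. MT4 cells were grown in RPMI 1640 with 10% FCS and antibiotics. Virus at 200 CCID50/well and 30000 cells/well were incubated with varied compound concentrations for 5 days at 37 °C, 5% CO2. MTT viability gave IC50, the concentration giving 50% infection versus the drug-free control.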

[4] = tested on: Human immunodeficiency virus 1; test: Antiviral activity against HIV1 HXB2 harboring Y181C mutant reverse transcriptase infected in human MT4 cells after 5 days by MTT assay; assay type: functional, organism-based; settings: Human immunodeficiency virus 1, HXB2, MT4, 120 h; method in brief: as §1
[5] = tested on: Human immunodeficiency virus 1; test: Antiviral activity against HIV1 HXB2 harboring Y188L mutant reverse transcriptase infected in human MT4 cells after 5 days by MTT assay; assay type: functional, organism-based; settings: Human immunodeficiency virus 1, HXB2, MT4, 120 h; method in brief: as §1

Row | Structure (SMILES) | pIC50 [1] | Ratio CC50/IC50 [2] | pIC50 [3] | pIC50 [4] | pIC50 [5]
1 | Cc1cc(C)cc(Sc2c(CN3CCC(C(N)=O)CC3)c(C)[nH]c(=O)c2I)c1 | 8.30 | >19953 | 8.00 | 6.80 | 5.90
2 | Cc1cc(C)cc(Sc2c(CSCC(C)C)c(C)[nH]c(=O)c2I)c1 | 8.10 | >12589 | 8.00 | 6.70 | 5.60
3 | Cc1cc(C)cc(Sc2c(CSC(C)C)c(C)[nH]c(=O)c2I)c1 | 8.10 | >12589 | 7.50 | 6.20 | 5.50
4 | COCC1CCN(Cc2c(C)[nH]c(=O)c(I)c2Sc2cc(C)cc(C)c2)CC1 | 8.30 | 7943 | 7.70 | 6.20 | 5.50
5 | COC1CCCN(Cc2c(C)[nH]c(=O)c(I)c2Sc2cc(C)cc(C)c2)C1 (stereo not given) | 8.30 | >19953 | 8.50 | 7.60 | 6.90
6 | Cc1cc(C)cc(Sc2c(Cn3cnc(C)c3/C=N/O)c(C)[nH]c(=O)c2I)c1 | 8.20 | >15849 | 6.80 | 5.90 | 5.50
7 | Cc1cc(C)cc(Sc2c(Cn3nc(CC#N)nc3C)c(C)[nH]c(=O)c2I)c1 | 8.30 | >19953 | 7.60 | 7.40 | 6.70
8 | Cc1cc(C)cc(Sc2c(Cc3ccc[nH]3)c(C)[nH]c(=O)c2I)c1 | 8.40 | >25119 | 9.30 | 8.00 | 7.30
9 | COC1CCN(Cc2c(C)[nH]c(=O)c(I)c2Sc2cc(C)cc(C)c2)CC1 | 8.40 | 10000 | 7.90 | 6.70 | 5.70
10 | Cc1cc(C)cc(Sc2c(CSCc3ccco3)c(C)[nH]c(=O)c2I)c1 | 8.20 | >12589 | 8.30 | 7.40 | 6.00
11 | Cc1cc(C)cc(Oc2c(CN3CCSC3)c(C)[nH]c(=O)c2I)c1 | 8.20 | >15848 | 7.80 | 7.40 | 6.60
12 | Cc1cc(C)cc(Oc2c(CSCC3CCCO3)c(C)[nH]c(=O)c2I)c1 (stereo not given) | 8.10 | >12589 | 7.59 | 7.20 | 6.80
13 | Cc1cc(C)cc(Oc2c(Cn3cccn3)c(C)[nH]c(=O)c2I)c1 | 8.30 | >19952 | 8.20 | 7.50 | 6.50
14 | Cc1cc(C)cc(Oc2c(CSC(C)C)c(C)[nH]c(=O)c2I)c1 | 8.30 | >19953 | 7.90 | 7.40 | 6.50
15 | COC1CCCN(Cc2c(C)[nH]c(=O)c(I)c2Oc2cc(C)cc(C)c2)C1 (stereo not given) | 8.20 | >15849 | 8.20 | 7.80 | 7.40
16 | Cc1cc(C)cc(Oc2c(CN(C)Cc3ccco3)c(C)[nH]c(=O)c2I)c1 | 8.30 | 12589 | 7.50 | 7.40 | 6.60
17 | Cc1cc(C)cc(Sc2c(CN3CCC(O)CC3)c(C)[nH]c(=O)c2I)c1 | 8.30 | >19953 | 7.90 | 6.50 | 5.40
18 | Cc1cc(C)cc(Sc2c(CN3CCCCC3)c(C)[nH]c(=O)c2I)c1 | 8.20 | >15849 | 7.50 | 6.10 | 5.10
19 | Cc1cc(C)cc(Oc2c(Cn3cc(Br)cn3)c(C)[nH]c(=O)c2I)c1 | 8.10 | >12589 | 8.10 | 7.50 | 7.00
20 | Cc1cc(C)cc(Oc2c(Cn3cncc3-c3ccccc3)c(C)[nH]c(=O)c2I)c1 | 8.20 | >15858 | 8.10 | 7.50 | 7.50
21 | Cc1cc(C)cc(Oc2c(CNC(=O)c3cc4ccccc4o3)c(C)[nH]c(=O)c2I)c1 | 8.20 | >15849 | 6.70 | 7.50 | 6.80
22 | COCCC1CN(Cc2c(C)[nH]c(=O)c(I)c2Sc2cc(C)cc(C)c2)CCO1 (stereo not given) | 8.40 | 12589 | 8.30 | 7.20 | 6.40
